One molecule from ChEMBL document CHEMBL4765336, “Discovery of coumarin derivatives as potent and selective cyclin-dependent kinase 9 (CDK9) inhibitors with high antitumour activity” (Eur J Med Chem, 2020) can be followed below.

The structures appear in SMILES notation. A value given as a limit tells only on which side of the number the result lay.

A short description of series [1]: Toxicity in BALB/c nude mouse xenografted with human MV4-11 cells assessed as body weight loss at 40 mg/kg, iv administered once daily for 21 days and measured 2 or 3 times per week. In kind it is organism-based. The settings on record: in vivo, 504 h, time 21 day. Put shortly:
(§1)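 Female BALB/c nude mice, six weeks old, with subcutaneous right-flank MV4-11 xenografts (5 million cells in PBS mixed 1:1 with Matrigel). Daily intravenous dosing started at tumour size 150–200 mm³, 6 mice per group, for 21 consecutive days. Vehicle was dimethylacetamide 20%/polyoxyethylated castor oil 40%/anhydrous ethanol 40%. Body weight was recorded two or three times weekly, and mortality was monitored throughout treatment.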

A further series deals with MV4-11. The series can be described thus: Antitumor activity against human MV4-11 cells xenografted in Balb/c nude mouse assessed as reduction in tumor volume at 40 mg/kg, iv administered once daily for 21 days (reference value: 1.00 g). The series is classed as functional. The settings on record: time 21 day. (In general: In xenograft studies the graft and the host belong to different species.)

The target of a further series is CDK2/Cyclin A2 (Homo sapiens, UniProt P24941). The series is described as follows: Inhibition of CDK2/Cyclin A (unknown origin) preincubated for 20 mins followed by ATP addition and measured after 120 mins in presence of [33P-gamma] ATP by hotspot kinase assay. In kind it is protein-complex assay. Put shortly:
(§2)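 Radiometric filter-binding assay: kinase and substrate in 20 mM Hepes pH 7.5, 10 mM MgCl2, 1 mM EGTA, 0.02% Brij35, 0.02 mg/mL BSA, 0.1 mM Na3VO4, 2 mM DTT, 1% DMSO. Compound (top 1/10/27 μM, 3-fold serial dilutions) preincubated 20 min at 25 °C. ATP plus [γ-33P]ATP added to 10 μM final, reacted 120 min at 25 °C. IC50 from curve fit, duplicate mean.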

The target of series [2] is Cyclin-dependent kinase 7/ cyclin H (Homo sapiens, UniProt P50613). The series can be described thus: Inhibition of CDK7/Cyclin H (unknown origin) preincubated for 20 mins followed by ATP addition and measured after 120 mins in presence of [33P-gamma] ATP by hotspot kinase assay. The series is classed as protein-complex assay. In short, it runs like this: as §2
Cyclin-dependent kinase 7/ cyclin H, sequence (P51946 whole entry): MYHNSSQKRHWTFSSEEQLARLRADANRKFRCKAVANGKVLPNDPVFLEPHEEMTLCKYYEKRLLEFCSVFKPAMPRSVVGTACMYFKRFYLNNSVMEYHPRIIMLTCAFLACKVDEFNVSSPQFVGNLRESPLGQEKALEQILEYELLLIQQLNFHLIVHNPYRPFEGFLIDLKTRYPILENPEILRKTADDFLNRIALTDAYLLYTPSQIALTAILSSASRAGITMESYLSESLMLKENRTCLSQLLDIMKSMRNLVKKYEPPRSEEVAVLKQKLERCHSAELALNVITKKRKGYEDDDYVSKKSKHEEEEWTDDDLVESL
Cyclin-dependent kinase 7/ cyclin H, sequence (P50613 whole entry): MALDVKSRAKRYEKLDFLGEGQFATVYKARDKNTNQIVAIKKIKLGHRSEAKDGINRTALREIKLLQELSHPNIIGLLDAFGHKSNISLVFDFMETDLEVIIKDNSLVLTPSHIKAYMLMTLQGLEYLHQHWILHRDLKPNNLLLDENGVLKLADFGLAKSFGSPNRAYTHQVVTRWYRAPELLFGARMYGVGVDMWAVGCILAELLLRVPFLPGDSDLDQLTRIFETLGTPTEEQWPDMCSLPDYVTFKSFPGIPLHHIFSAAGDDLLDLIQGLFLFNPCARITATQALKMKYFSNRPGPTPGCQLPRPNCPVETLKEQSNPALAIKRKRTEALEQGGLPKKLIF
The target of series [3] is Cyclin-dependent kinase 1/cyclin B1 (Homo sapiens, UniProt P06493). The series is described as follows: Inhibition of CDK1/Cyclin B (unknown origin) preincubated for 20 mins followed by ATP addition and measured after 120 mins in presence of [33P-gamma] ATP by hotspot kinase assay. The series is classed as protein-complex assay. In short, it runs like this: as §2
Cyclin-dependent kinase 1/cyclin B1, sequence (P06493 whole entry): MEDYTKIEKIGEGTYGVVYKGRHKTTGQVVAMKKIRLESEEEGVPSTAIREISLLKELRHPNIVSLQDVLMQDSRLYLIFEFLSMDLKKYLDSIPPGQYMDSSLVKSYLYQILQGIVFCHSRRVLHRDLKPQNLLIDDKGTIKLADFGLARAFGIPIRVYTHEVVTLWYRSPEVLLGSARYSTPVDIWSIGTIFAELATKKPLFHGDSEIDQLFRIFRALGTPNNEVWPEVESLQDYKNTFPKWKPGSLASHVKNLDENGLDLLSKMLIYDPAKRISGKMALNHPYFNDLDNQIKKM
Cyclin-dependent kinase 1/cyclin B1, sequence (P14635 whole entry, further chain): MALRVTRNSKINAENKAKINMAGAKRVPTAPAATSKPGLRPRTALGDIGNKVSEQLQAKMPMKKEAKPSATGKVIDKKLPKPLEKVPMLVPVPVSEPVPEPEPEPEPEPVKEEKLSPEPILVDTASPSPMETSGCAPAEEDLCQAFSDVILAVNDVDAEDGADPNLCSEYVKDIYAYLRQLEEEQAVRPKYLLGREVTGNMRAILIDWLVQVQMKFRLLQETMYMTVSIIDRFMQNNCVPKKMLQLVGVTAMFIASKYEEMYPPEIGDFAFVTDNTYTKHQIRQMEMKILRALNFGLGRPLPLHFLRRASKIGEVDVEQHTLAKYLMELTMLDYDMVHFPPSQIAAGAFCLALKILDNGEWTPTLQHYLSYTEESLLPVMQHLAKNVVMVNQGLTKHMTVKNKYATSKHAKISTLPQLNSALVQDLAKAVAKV
Series [4] deals with Cyclin-dependent kinase 4/cyclin D1 (Homo sapiens, UniProt P11802). The series can be described thus: Inhibition of CDK4/Cyclin D1 (unknown origin) preincubated for 20 mins followed by ATP addition and measured after 120 mins in presence of [33P-gamma] ATP by hotspot kinase assay. In kind it is protein-complex assay. In short, it runs like this: as §2
Cyclin-dependent kinase 4/cyclin D1, sequence (P11802 whole entry): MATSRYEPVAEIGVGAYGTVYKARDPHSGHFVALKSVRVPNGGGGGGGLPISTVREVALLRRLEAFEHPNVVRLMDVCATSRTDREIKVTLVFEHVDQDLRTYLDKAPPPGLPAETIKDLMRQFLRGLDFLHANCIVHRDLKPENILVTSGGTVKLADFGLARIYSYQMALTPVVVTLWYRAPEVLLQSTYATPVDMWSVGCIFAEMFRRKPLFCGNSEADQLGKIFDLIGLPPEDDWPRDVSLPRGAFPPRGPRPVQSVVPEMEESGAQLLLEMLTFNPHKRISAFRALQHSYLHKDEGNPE
Cyclin-dependent kinase 4/cyclin D1, sequence (P24385 whole entry, further chain): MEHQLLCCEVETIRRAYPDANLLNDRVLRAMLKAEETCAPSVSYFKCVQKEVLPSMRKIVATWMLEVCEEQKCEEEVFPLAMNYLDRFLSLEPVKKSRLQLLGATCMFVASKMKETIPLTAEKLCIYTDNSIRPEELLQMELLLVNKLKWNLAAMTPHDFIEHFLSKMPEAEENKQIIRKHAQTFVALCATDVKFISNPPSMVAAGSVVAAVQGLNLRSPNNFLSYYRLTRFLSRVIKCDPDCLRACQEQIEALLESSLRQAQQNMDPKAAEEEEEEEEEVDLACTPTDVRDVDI
The target of series [5] is Cyclin-dependent kinase 5/CDK5 activator 1 (Homo sapiens, UniProt Q00535). The series can be described thus: Inhibition of CDK5/p25 (unknown origin) preincubated for 20 mins followed by ATP addition and measured after 120 mins in presence of [33P-gamma] ATP by hotspot kinase assay. In kind it is protein-complex assay. Put shortly:
as §2

Series [6] deals with Serine/threonine-protein kinase MAK (Homo sapiens) (UniProt P20794). The series can be described thus: Inhibition of MAK (unknown origin) assessed as enzyme activity at 1 uM preincubated for 20 mins followed by ATP addition and measured after 120 mins in presence of [33P-gamma] ATP by hotspot kinase assay relative to control. The settings on record: time 140.0 min. Details: scale not given: the % may be the effect or the level left. Put shortly:
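Radiometric filter-binding kinase assay, buffer pH 7.5 with 10 mM MgCl2 and 1% DMSO. Compound tested at a single 1.0 μM, preincubated 20 min at 25 °C. Reaction started with ATP/[γ-33P]ATP at 10 μM final, run 120 min at 25 °C. Remaining % enzyme activity reported, n=2.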

The test system of the next series is MIA PaCa-2. The series can be described thus: Antiproliferative activity against human MIA PaCa-2 cells assessed as inhibition of cell growth incubated for 72 hrs by Celltiter-Glo luminescent assay. In kind it is functional, cell-based. The settings on record: MIA PaCa-2, 72 h. Put shortly: (§3)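 Cells seeded in growth medium and held overnight at 37 °C; medium-only wells served as background. DMSO stocks were diluted in medium to 3× final and added; cells incubated 72 h at 37 °C, 5% CO2. Viability read by CellTiter-Glo luminescence after 60 min at room temperature. IC50 from curve fit, mean of duplicate.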
For orientation: ATP-based viability assays read luminescence as a measure of living cells.

The test system of the next series is NCI-N87. The series can be described thus: Antiproliferative activity against human NCI-N87 cells assessed as inhibition of cell growth incubated for 72 hrs by Celltiter-Glo luminescent assay. The settings on record: NCI-N87, 72 h. In kind it is functional, cell-based. In short, it runs like this:
as §3

The test system of the next series is HepG2. The series is described as follows: Antiproliferative activity against human HepG2 cells assessed as inhibition of cell growth incubated for 72 hrs by Celltiter-Glo luminescent assay. The series is classed as functional, cell-based. The settings on record: HepG2, 72 h. In short, it runs like this:
as §3

The next series concerns MDA-MB-231. The series is described as follows: Antiproliferative activity against human MDA-MB-231 cells assessed as inhibition of cell growth incubated for 72 hrs by Celltiter-Glo luminescent assay. The series is classed as functional, cell-based. The settings on record: MDA-MB-231, 72 h. In short, it runs like this: as §3
A further series has as its system A549. The series is described as follows: Antiproliferative activity against human A549 cells assessed as inhibition of cell growth incubated for 72 hrs by Celltiter-Glo luminescent assay. In kind it is functional, cell-based. The settings on record: A549, 72 h. In short, it runs like this:
as §3

A further series relates to NCI-H460. The series is described as follows: Antiproliferative activity against human NCI-H460 cells assessed as inhibition of cell growth incubated for 72 hrs by Celltiter-Glo luminescent assay. In kind it is functional, cell-based. The settings on record: NCI-H460, 72 h. Put shortly: as §3
A short description of series [7]: Metabolic stability in dog liver microsomes assessed as half life at 1 uM incubated up to 60 mins in presence of NADPH by LC-MS/MS analysis. The series is classed as ADME, Canis lupus familiaris, Microsome. Put shortly: (§4)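 Liver microsomes (0.5 mg/mL) incubated at 37 °C with compound at 1.0 μM final, 3 mM MgCl2 and 1 mM NADPH in 100 mM PBS pH 7.4. Samples taken at 0, 5, 15, 30, 60 min; remaining parent measured by LC-MS/MS. k = −slope, T1/2 = 0.693/k, CLint = k/microsomal protein concentration. Midazolam served as control.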
(Microsomes from liver hold many membrane-bound enzymes, among them those of drug oxidation.)

A short description of series [8]: Metabolic stability in rat liver microsomes assessed as intrinsic clearance at 1 uM incubated up to 60 mins in presence of NADPH by LC-MS/MS analysis. The series is classed as ADME, Microsome. The settings on record: read-out: CLH. In short, it runs like this:
as §4

The nature of series [9]: Half life in ICR mouse at 2 mg/kg, iv measured up to 24 hrs by LC-MS/MS analysis. The series is classed as ADME, organism-based. The settings on record: in vivo. In short, it runs like this:
(§5)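 Male ICR mice (25.1–28.8 g, n=9), fasted 12 h, given a single i.v. dose of 2.0 mg/kg at 0.4 mg/mL in DMSO/PEG200/saline (1:1:3). Blood sampled at 0, 0.083, 0.25, 0.5, 1, 2, 4, 8, 24 h. Plasma ACN-precipitated and quantified by LC-MS/MS. Parameters derived from composite mean plasma concentration-time data.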

Series [10] is described as follows: AUC (0 to infinity) in ICR mouse at 2 mg/kg, iv measured up to 24 hrs by LC-MS/MS analysis. In kind it is ADME, organism-based. Set-up: route intravenous, dose 2 mg/kg, time <=24. The settings on record: in vivo.
A short description of series [11]: Clearance in ICR mouse at 2 mg/kg, iv measured up to 24 hrs by LC-MS/MS analysis. The settings on record: in vivo. The series is classed as ADME, organism-based. Put shortly:
as §5

Series [12] can be described thus: Oral bioavailability in ICR mouse at 30 mg/kg measured up to 24 hrs by LC-MS/MS analysis. The settings on record: in vivo. In kind it is ADME, organism-based. Put shortly:
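ICR mice (9 per route) received 30 mg/kg p.o. or 2.0 mg/kg i.v. Plasma was sampled to 24 h and analysed by LC-MS/MS. F (%) = AUC0-∞(oral)/AUC0-∞(iv) × dose(iv)/dose(oral) × 100.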

A short description of series [13]: Toxicity in BALB/c nude mouse xenografted with human MV4-11 cells assessed as mortality at 40 mg/kg, iv administered once daily for 21 days and measured 2 or 3 times per week. In kind it is organism-based. The settings on record: in vivo, 504 h, time 21 day. Put shortly:
as §1

Cyclin-dependent kinase 5/CDK5 activator 1, sequence (Q00535 whole entry): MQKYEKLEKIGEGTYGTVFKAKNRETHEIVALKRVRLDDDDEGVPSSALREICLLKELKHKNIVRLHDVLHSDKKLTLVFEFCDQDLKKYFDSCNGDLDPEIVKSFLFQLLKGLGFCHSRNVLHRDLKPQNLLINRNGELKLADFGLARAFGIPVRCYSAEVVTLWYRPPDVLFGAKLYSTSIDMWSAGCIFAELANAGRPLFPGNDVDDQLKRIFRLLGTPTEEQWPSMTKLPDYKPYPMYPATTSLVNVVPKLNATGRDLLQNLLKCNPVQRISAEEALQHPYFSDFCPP
Cyclin-dependent kinase 5/CDK5 activator 1, sequence (Q15078 whole entry, further chain): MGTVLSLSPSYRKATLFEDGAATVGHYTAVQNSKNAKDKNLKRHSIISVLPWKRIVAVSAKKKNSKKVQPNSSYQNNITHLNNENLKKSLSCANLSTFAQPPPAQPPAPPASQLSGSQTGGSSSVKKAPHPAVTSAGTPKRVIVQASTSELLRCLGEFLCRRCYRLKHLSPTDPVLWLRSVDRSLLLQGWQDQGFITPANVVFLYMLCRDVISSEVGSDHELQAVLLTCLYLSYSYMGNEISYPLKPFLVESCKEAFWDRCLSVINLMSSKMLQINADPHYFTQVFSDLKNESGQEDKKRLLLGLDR
Serine/threonine-protein kinase MAK (Homo sapiens), sequence (P20794 whole entry): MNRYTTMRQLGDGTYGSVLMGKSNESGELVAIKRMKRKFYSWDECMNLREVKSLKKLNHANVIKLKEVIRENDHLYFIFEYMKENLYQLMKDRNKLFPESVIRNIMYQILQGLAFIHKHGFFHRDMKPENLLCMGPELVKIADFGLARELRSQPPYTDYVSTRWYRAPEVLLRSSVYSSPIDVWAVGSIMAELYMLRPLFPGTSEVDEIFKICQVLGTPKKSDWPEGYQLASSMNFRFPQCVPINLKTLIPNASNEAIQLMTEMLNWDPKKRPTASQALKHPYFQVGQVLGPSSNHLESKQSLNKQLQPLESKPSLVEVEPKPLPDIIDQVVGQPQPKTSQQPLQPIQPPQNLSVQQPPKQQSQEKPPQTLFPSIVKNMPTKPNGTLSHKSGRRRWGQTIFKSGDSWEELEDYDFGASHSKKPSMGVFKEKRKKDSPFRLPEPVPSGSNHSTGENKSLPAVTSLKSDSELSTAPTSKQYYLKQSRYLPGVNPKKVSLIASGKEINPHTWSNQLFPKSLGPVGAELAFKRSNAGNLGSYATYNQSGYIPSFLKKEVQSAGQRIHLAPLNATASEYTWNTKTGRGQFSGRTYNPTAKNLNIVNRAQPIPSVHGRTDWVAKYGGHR

As usually defined, the IC50 is the concentration at which inhibition is half-maximal. As usually defined, the half-life is how long it takes for the measured level to halve. By AUC(0-inf) is commonly meant the area under the concentration-time curve extrapolated to infinity. What is called clearance is the rate of elimination divided by the concentration. As usually defined, the bioavailability is the share of a dose that reaches the circulation, judged against a reference dose that is usually intravenous. Regarding `COc1cc(F)ccc1-c1nc(Nc2ccc3c(N4CCOCC4)c(C(C)=O)c(=O)oc3c2)ncc1F`, the Activity result in series [1] was “Non-Toxic”; in the series on MV4-11, 0.18 g; in series [6], less than 10%; in series [13], “Non-Toxic”. Moreover, the IC50 on CDK2/Cyclin A2 is 320 nM; in series [2] it was 16600 nM; in [3], 1950 nM; in [4] it was 471 nM; in series [5], 1260 nM; in the series on MIA PaCa-2 it was 460 nM. The half-maximal inhibitory concentration (IC50) with NCI-N87 came out at 600 nM; in the series on HepG2, 100 nM; in the series with MDA-MB-231, 230 nM; in the series with A549 it was 470 nM; with NCI-H460, 640 nM. Further, in series [7], the half-life at 1 µM is 14 min. In series [8], the microsomal CLint at 1 µM amounted to 689 µL/min/mg. In [9], the half-life was 13.8 min. The same molecule came in with an area under the curve AUC(0-inf) in [10] of 561 ng·h/mL. In series [11], this molecule had a clearance of 59.3 mL/min/kg. In series [12], this molecule had a bioavailability of 14.3%.
